# Tests used:
# THP-1 cells = experiment: Cellular uptake and metabolism of α-MG; assay type: in vitro ADME, human; settings: 24 h after addition of α-MG, control cultures; nd: not detected
# Outline: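 THP-1 monocytes were differentiated with 100 nM PMA for 48 h, then exposed 24 h to 5.2 μM compound (DMSO stock into 10% FBS medium). Activated cultures were pre-exposed to 5 ng/mL LPS for 4 h and washed with PBS. Spent medium and cells were collected separately, extracted and analysed by RP-HPLC for free and glucuronidated/sulfated xanthones. Amounts are % of initial compound; mean ± SD, n ≥ 5.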
# [1] = tested on: LPS-induced production of NO in RAW 264.7 cells; experiment: LPS-induced production of NO; assay type: cell-based, murine; settings: Mus musculus, RAW264.7, read-out: inhibition of LPS-induced production of NO
# Outline: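 RAW 264.7 cells, 2 days post-confluence, were pretreated 2 h with compound (DMSO stock into 10% FBS medium). They were then stimulated 16 h with 5 ng/mL E. coli O111:B4 LPS. NO production was estimated as medium nitrite by the Griess reaction.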
# HepG2 cells = experiment: Cellular uptake and metabolism of α-MG; assay type: in vitro ADME, human; settings: 24 h after addition of α-MG, control cultures; nd: not detected
# Outline: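 HepG2 monolayers, 2 days post-confluence, received 9.0 μM compound as a DMSO stock added to 10% FBS medium for 24 h. Activated cultures had 10 ng/mL TNF-α for 4 h and a PBS wash first. Medium and cells were collected separately, extracted and analysed by RP-HPLC for free and glucuronidated/sulfated xanthones. Quantification used retention time, UV spectrum and five-point standard curves, as % of initial amount; mean ± SD, n ≥ 5.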
# Caco-2 cells = experiment: Cellular uptake, metabolism and transport of α-MG on Transwell inserts; assay type: in vitro ADME, human; settings: 24 h after addition of α-MG, control cultures; nd: not detected
# Outline: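 Caco-2 cells were differentiated 21–25 days post-confluence on Transwell inserts. Compound (12 μM) in Tween 40 micelles was added apically for 24 h. Activated cultures had 5 ng/mL IL-1β for 4 h, then a PBS wash. Apical medium, basolateral medium and cell monolayer were collected separately and analysed by RP-HPLC for free and conjugated xanthones. Amounts are % of initial compound; mean ± SD, n ≥ 5.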
compound,measurement,setting,value
COc1c(O)cc2oc3cc(O)c(CC=C(C)C)c(O)c3c(=O)c2c1CCC(C)(C)O [garcinone D],"intracellular xanthone, THP-1",THP-1 cells,66 ± 2 pmol/dish
"COC(=O)[C@@H](N)CCCNC(N)=N[N+](=O)[O-] [L-NAME, reference compound]",inhibition at 200 µM,[1],30%
COc1c(O)cc2oc3cc4c(c(O)c3c(=O)c2c1CC=C(C)C)C=CC(C)(C)O4 [9-hydroxycalabaxanthone],"intracellular xanthone, HepG2",HepG2 cells,44 ± 5 pmol/dish
same,"intracellular xanthone, Caco-2",Caco-2 cells,100 ± 17 pmol/dish

# — article PMC3793015 (Journal of agricultural and food chemistry, 2013)
